{"data": "Results collected from several papers", "RET": "Proto-oncogene tyrosine-protein kinase receptor Ret (RET, Homo sapiens, UniProt P07949)", "RET V804M": "Proto-oncogene tyrosine-protein kinase receptor Ret (RET, Homo sapiens, UniProt P07949, V804M)", "note": "Each line is one published result; the experiments were not run side by side."}
{"target": "RET", "read-out": "binding", "tested at": "1 µM", "quantity": "remaining binding", "result": "109%", "Compound": "COc1ccc2oc(-c3ccc4nc(N)oc4c3)c/c(=N\\c3ccccc3NC(=O)CCN)c2c1"}
{"target": "Proto-oncogene tyrosine-protein kinase receptor Ret (RET, Homo sapiens, UniProt P07949, M918T)", "read-out": "binding", "tested at": "0.1 µM", "quantity": "remaining binding", "result": "100%", "Compound": "C1=C/COCc2cc(ccc2OCCN2CCCC2)Nc2nccc(n2)-c2cccc(c2)COC/1"}
{"target": "RET V804M", "read-out": "binding", "tested at": "1 µM", "quantity": "remaining binding", "result": "98%", "Compound": "Cc1ccc(NC(=O)c2ccnc(C(F)(F)F)c2)cc1-c1cc(OCCO)nc(N2CCOCC2)c1"}
{"target": "RET", "read-out": "enzyme activity", "mode": "inhibitor", "tested at": "1 µM", "quantity": "inhibition", "result": "7%", "Compound": "CC#CC(=O)N1CCC[C@H]1c1nc(-c2ccc(C(=O)Nc3ccccn3)cc2)c2c(N)nccn12"}
{"target": "Proto-oncogene tyrosine-protein kinase receptor Ret (RET, Homo sapiens, UniProt P07949, V804L)", "read-out": "binding", "method": "competition with immobilised ligand", "tested at": "0.5 µM", "quantity": "remaining binding", "result": "100%", "Compound": "CCCCC(=O)Nc1ccc(-c2ccc3ncn(CCC)c(=O)c3c2)cn1"}
{"target": "RET", "read-out": "cell-free assay", "method": "competition with immobilised ligand", "tested at": "25 µM", "quantity": "remaining binding", "result": "100%", "Compound": "N#Cc1ccc(NC(=O)Nc2ccccc2)cc1"}
{"target": "RET", "read-out": "enzyme activity", "mode": "inhibitor", "tested at": "1 µM", "quantity": "inhibition", "result": "95%", "Compound": "CO[C@@H]1[C@H](N(C)C(=O)c2ccccc2)C[C@H]2O[C@]1(C)n1c3ccccc3c3c4c(c5c6ccccc6n2c5c31)C(=O)NC4"}
{"target": "RET V804M", "read-out": "binding", "tested at": "1 µM", "quantity": "remaining binding", "result": "0.5%", "Compound": "CN1CCN(C(=O)c2ccc(NC(=O)Nc3ccc(N(C)c4ccnc(Nc5ccc(CS(C)(=O)=O)cc5)n4)cc3)cc2)CC1"}
